Measured values taken from ChEMBL document CHEMBL1152930, “Discovery of tetrahydrotetramethylnaphthalene analogs as adult T-cell leukemia cell-selective proliferation inhibitors in a small chemical library constructed based on multi-template hypothesis” (Bioorg Med Chem, 2009).

Experiments:
[1] = Antiproliferative activity against HTLV1-carrying human S1T cells isolated from peripheral blood mononuclear cells of adult T leukemic patient after 4 days by MTT assay; assay type: functional; conditions: 96 h
In short: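 Cells grown 4 days without or with a range of compound concentrations; viable cell number read by MTT; IC₅₀ calculated from the resulting data.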

MOLT-4 [2] = assay: Antiproliferative activity against HTLV1-deficient human MOLT4 cells after 4 days by MTT assay; assay type: functional, cell-based; conditions: MOLT-4, 96 h
In short: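 Cells were cultured without or with a range of test-compound concentrations for 4 days. Viable cell number was then measured by MTT, and IC50 values were calculated from it. The same protocol was run in parallel on S1T cells, an ATL patient-derived line.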

HL-60 = assay: Antiproliferative activity against human HL60 cells; assay type: functional, cell-based
Jurkat = assay: Antiproliferative activity against human Jurkat cells; assay type: functional, cell-based
U-937 = assay: Antiproliferative activity against human U937 cells; assay type: functional, cell-based
MOLT-4 [3] = assay: Antiproliferative activity against human MOLT4 cells; assay type: functional, cell-based
MOLT-4 [4] = assay: Selectivity index, ratio of IC50 for HTLV1-deficient human MOLT4 cells to IC50 for HTLV1-carrying S1T cells isolated from peripheral blood mononuclear cells of adult T leukemic patient; assay type: functional
In short: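 SI taken as IC₅₀ in MOLT-4 over IC₅₀ in S1T cells. Both IC₅₀ values come from 4-day MTT viable-cell counts over a range of concentrations.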

[5] = Cell cycle arrest in HTLV1-carrying human S1T cells isolated from peripheral blood mononuclear cells of adult T leukemic patient assessed as accumulation at G0/G1 phase at 20 uM after 24 hrs using propidium iodide/RNA staining buffer by FACS analysis; assay type: functional
In short: (§1)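 Cells seeded at 1 × 10⁶/ml with or without 20 µM compound for 24 h. Then PBS wash, fixing in 1% paraformaldehyde, permeabilising in 70% ethanol and 15 min propidium iodide/RNA staining. Phase populations given as % of cells.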

[6] = Cell cycle arrest in HTLV1-carrying human S1T cells isolated from peripheral blood mononuclear cells of adult T leukemic patient assessed as accumulation at G2/M phase at 20 uM after 24 hrs using propidium iodide/RNA staining buffer by FACS analysis; assay type: functional; in short: as §1
[7] = Cell cycle arrest in HTLV1-carrying human S1T cells isolated from peripheral blood mononuclear cells of adult T leukemic patient assessed as accumulation at S phase at 20 uM after 24 hrs using propidium iodide/RNA staining buffer by FACS analysis; assay type: functional; in short: as §1
MOLT-4 [8] = assay: Cell cycle arrest in HTLV1-deficient human MOLT4 cells assessed as accumulation at G0/G1 phase at 20 uM after 24 hrs using propidium iodide/RNA staining buffer by FACS analysis; assay type: functional; in short: as §1
MOLT-4 [9] = assay: Cell cycle arrest in HTLV1-deficient human MOLT4 cells assessed as accumulation at G2/M phase at 20 uM after 24 hrs using propidium iodide/RNA staining buffer by FACS analysis; assay type: functional; in short: as §1
MOLT-4 [10] = assay: Cell cycle arrest in HTLV1-deficient human MOLT4 cells assessed as accumulation at S phase at 20 uM after 24 hrs using propidium iodide/RNA staining buffer by FACS analysis; assay type: functional; in short: as §1
[11] = Induction of apoptosis in HTLV1-carrying human S1T cells isolated from peripheral blood mononuclear cells of adult T leukemic patient at 20 uM after 24 hrs using fluorescein isothiocyanate-conjugated annexin V staining by FACS analysis; assay type: functional
In short: (§2)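 Cells seeded at 1 × 10⁶/ml and held with or without 20 µM compound for 24 or 48 h. Apoptotic cells given as %; relative values are the ratio of treated to untreated apoptosis %.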

[12] = Induction of apoptosis in HTLV1-carrying human S1T cells isolated from peripheral blood mononuclear cells of adult T leukemic patient at 20 uM after 48 hrs using fluorescein isothiocyanate-conjugated annexin V staining by FACS analysis; assay type: functional; in short: as §2
MOLT-4 [13] = assay: Induction of apoptosis in HTLV1-deficient human MOLT4 cells at 20 uM after 24 hrs using fluorescein isothiocyanate-conjugated annexin V staining by FACS analysis; assay type: functional; in short: as §2
MOLT-4 [14] = assay: Induction of apoptosis in HTLV1-deficient human MOLT4 cells at 20 uM after 48 hrs using fluorescein isothiocyanate-conjugated annexin V staining by FACS analysis; assay type: functional; in short: as §2
[15] = Induction of apoptosis in HTLV1-carrying human S1T cells isolated from peripheral blood mononuclear cells of adult T leukemic patient at 20 uM after 24 hrs using fluorescein isothiocyanate-conjugated annexin V staining by FACS analysis relative to control; assay type: functional; in short: as §2
[16] = Induction of apoptosis in HTLV1-carrying human S1T cells isolated from peripheral blood mononuclear cells of adult T leukemic patient at 20 uM after 48 hrs using fluorescein isothiocyanate-conjugated annexin V staining by FACS analysis relative to control; assay type: functional; in short: as §2

SMILES | IC50 [1] [µM] | IC50 (MOLT-4 [2]) [µM] | Ratio IC50 (MOLT-4 [4]) | also measured
CC1(C)CCC(C)(C)c2ccccc21 | > 100 | > 100 | – | –
CC1(C)CCC(C)(C)c2cc(NC(=O)c3ccc(C(=O)O)cc3)ccc21 [TAMIBAROTENE] | – | – | – | IC50 (HL-60): 6 µM; IC50 (Jurkat): 17.3 µM; IC50 (U-937): 20.2 µM; IC50 (MOLT-4 [3]): 19.5 µM
COc1cc2c(cc1C(C)=O)C(C)(C)CCC2(C)C | 7 | 11.9 | 1.7 | –
CC(C)(C)C(=O)c1cc2c(cc1O)C(C)(C)CCC2(C)C | 41.5 | 43.2 | 1 | –
CC(=O)c1ccc(C)cc1C | > 100 | > 100 | – | –
CC(=O)c1ccc2c(c1)C(C)(C)CCC2(C)C | 6.9 | 66 | 9.6 | –
CON(C)C(=O)c1ccc2c(c1)C(C)(C)CCC2(C)C | 12.6 | 9.9 | 0.8 | –
CC(C)C(=O)c1cc2c(cc1O)C(C)(C)CCC2(C)C | 6 | 31.9 | 5.3 | –
CC(=O)c1ccc(C)c(C)c1 | > 100 | > 100 | – | –
CC(C)C(=O)c1ccc2c(c1)C(C)(C)CCC2(C)C | 3.8 | 34.6 | 9.1 | –
CC1(C)CCC(C)(C)c2cc(C(=O)O)c(O)cc21 | 29.7 | 44.4 | 1.5 | –
CC1(C)CCC(C)(C)c2cc(C(=O)c3ccccc3)c(O)cc21 | 15.2 | 28.3 | 1.9 | –
CC(O)c1ccc2c(c1)C(C)(C)CCC2(C)C (racemic) | 39.3 | 34.4 | 0.87 | –
CCC(=O)c1cc2c(cc1O)C(C)(C)CCC2(C)C | 4.7 | 32.3 | 6.9 | –
CC(=S)c1cc2c(cc1O)C(C)(C)CCC2(C)C | 6.9 | 36.4 | 5.3 | –
CC1(C)CCC(C)(C)c2cc(C(=O)O)ccc21 | > 100 | 61.1 | – | –
CC1(C)CCC(C)(C)c2cc(C=O)ccc21 | 33 | 24.8 | 0.75 | –
CC(=O)c1cc(C)cc(C)c1 | > 100 | > 100 | – | –
CCC(=O)c1ccc2c(c1)C(C)(C)CCC2(C)C | 4.7 | 21.5 | 4.6 | –
CC(=O)c1cc2c(cc1O)C(C)(C)CCC2(C)C | 6.7 | 82.9 | 12.4 | Activity [5]: 37%; Activity [6]: 23%; Activity [7]: 40%; Activity (MOLT-4 [8]): 42.14%; Activity (MOLT-4 [9]): 11.1%; Activity (MOLT-4 [10]): 46.76%; Activity [11]: 10.1%; Activity [12]: 10.1%; Activity (MOLT-4 [13]): 7%; Activity (MOLT-4 [14]): 4%; Activity [15]: 1.3%; Activity [16]: 2.1%
CC1(C)CCC(C)(C)c2cc(C(=O)c3ccccc3)ccc21 | 7 | 11.8 | 1.7 | –
CC1(C)CCC(C)(C)c2cc(C(N)=O)ccc21 | 37 | 39.4 | 1.1 | –
